Data as given in ChEMBL document CHEMBL3046806, “Synthesis and herbicidal activity of novel 3-aminocarbonyl-2-oxazolidinethione derivatives containing a substituted pyridine ring” (2006).
Active and inactive are the calls of the source. The calls are words filed in the database; no cut-off is given here.

How the values were obtained:
Eclipta prostrata = experiment: Herbicidal activity against Eclipta prostrata assessed as growth inhibition rate at 100 mg/L 7 days post compound treatment; type: functional; conditions: 168 h, read-out: GI
Method in brief: (§1)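 Compound dissolved in DMF and diluted to the test concentration with water containing emulsifier 0201 (anionic/nonionic surfactant, 0.1 g L-1). Seeds were sown once the agar cooled and kept at 24 ± 1 °C under 3000 lx light for 7 days. Read-out was root growth inhibition (%) versus control, in three replicates of 150 seeds per species per concentration.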

Echinochloa crus-galli [1] = experiment: Herbicidal activity against Echinochloa crus-galli (barnyard grass) assessed as induction of yellow symptoms of leaves 7 days post compound treatment; type: functional, organism-based
Sorghum bicolor = experiment: Herbicidal activity against Sorghum bicolor assessed as growth inhibition rate at 100 mg/L 7 days post compound treatment; type: functional; conditions: 168 h, read-out: GI; method in brief: as §1
Cucumis sativus = experiment: Herbicidal activity against Cucumis sativus (cucumber) assessed as growth inhibition rate at 100 mg/L 7 days post compound treatment; type: functional; conditions: 168 h, read-out: GI; method in brief: as §1
Digitaria sanguinalis = experiment: Herbicidal activity against Digitaria sanguinalis (hairy crabgrass) assessed as growth inhibition rate at 100 mg/L 7 days post compound treatment; type: functional; conditions: 168 h, read-out: GI; method in brief: as §1
Echinochloa crus-galli [2] = experiment: Herbicidal activity against Echinochloa crus-galli (barnyard grass) assessed as induction weed albinism 7 days post compound treatment; type: functional, organism-based
[3] = tested on: Brassica rapa subsp. oleifera; experiment: Herbicidal activity against Brassica rapa subsp. oleifera assessed as growth inhibition rate at 100 mg/L 7 days post compound treatment; type: functional; conditions: 168 h, read-out: GI; method in brief: as §1
Echinochloa crus-galli [4] = experiment: Herbicidal activity against Echinochloa crus-galli (barnyard grass) assessed as growth inhibition rate at 100 mg/L 7 days post compound treatment; type: functional; conditions: 168 h, read-out: GI; method in brief: as §1

SMILES	inhibition of growth at 100 µg/mL (Eclipta prostrata) [%]	Activity (Echinochloa crus-galli [1])	inhibition of growth at 100 µg/mL (Sorghum bicolor) [%]	inhibition of growth at 100 µg/mL (Cucumis sativus) [%]	inhibition of growth at 100 µg/mL (Digitaria sanguinalis) [%]	Activity (Echinochloa crus-galli [2])	inhibition of growth at 100 µg/mL [3] [%]	inhibition of growth at 100 µg/mL (Echinochloa crus-galli [4]) [%]
C[C@@H]1[C@H](c2ccncc2)OC(=S)N1C(=O)Nc1ccccc1[N+](=O)[O-] (relative stereo)	80	Active	70	20	70	Active	50	60
CCOc1ccc([C@@H]2OC(=S)N(C(=O)Nc3ccccc3OCC)[C@@H]2C)cn1 (relative stereo)	20	Active	0	0	80	Active	0	50
CCOc1ccccc1NC(=O)N1C(=S)O[C@@H](c2ccc(Cl)nc2)[C@H]1C (relative stereo)	90	Active	70	90	80	Active	90	90
C[C@@H]1[C@H](c2ccc(OCC(F)(F)F)nc2)OC(=S)N1C(=O)NC1CCCCC1 (relative stereo)	80	Active	60	40	70	Active	40	80
C[C@@H]1[C@H](c2ccccn2)OC(=S)N1C(=O)NC1CCCCC1 (relative stereo)	80	Active	0	0	70	Active	0	70
C[C@@H]1[C@H](c2ccncc2)OC(=S)N1C(=O)NC1CCCCC1 (relative stereo)	85	Active	30	20	80	Active	80	90
